According to ChEMBL document CHEMBL1275442, “Pharmacokinetics and tissue distribution of anidulafungin in rats” (Antimicrob Agents Chemother, 2008):

Tests used:
Type in all cases: ADME, organism-based
Blood = test: Drug level in Long Evans rat blood assessed as radioactivity per gram of tissue at 5 mg/kg, iv administered as single bolus dose measured 72 hrs postdose by autoradiography; set-up: dose 5 mg/kg, route intravenous; conditions: in vivo
Outline: (§1)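 Male pigmented Long Evans (HsdBlu:LE) rats, 7.5 weeks old, 202 to 217 g, single iv [¹⁴C]anidulafungin; one rat per sampling time. Euthanized by isoflurane and cardiac-puncture exsanguination. Sagittal whole-body sections quantified by phosphorimaging autoradiography, single samples corrected for section thickness across multiple sections per tissue. Concentrations (μg eq/g drug-derived radioactivity) interpolated from least-squares standard curves per scan.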

Plasma = test: AUC (0 to 24 hrs) in F344 rat plasma assessed as total compound-derived radioactivity per gram of tissue at 5 mg/kg, iv administered as single bolus dose […]; set-up: time < 24 hr, dose 5 mg/kg, route intravenous; conditions: in vivo
Outline: (§2)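 Same F344 study: single 5 mg/kg IV [¹⁴C]anidulafungin given over about 5 min. Total drug-derived radioactivity (parent plus metabolites) counted by liquid scintillation, in […]. Noncompartmental analysis of the composite mean profile.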

Kidney [1] = test: Drug level in Long Evans rat kidney assessed as high disposition of radioactivity per gram of tissue at 5 mg/kg, iv administered as single bolus dose measured 24 hrs postdose by autoradiography; set-up: dose 5 mg/kg, route intravenous; conditions: in vivo; outline: as §1
Liver [2] = test: Drug level in Long Evans rat liver assessed as low disposition of radioactivity per gram of tissue at 5 mg/kg, iv administered as single bolus dose measured 6 hrs postdose by autoradiography; set-up: dose 5 mg/kg, route intravenous; conditions: in vivo; outline: as §1
Spleen [3] = test: Drug level in Long Evans rat spleen assessed as radioactivity per gram of tissue at 5 mg/kg, iv administered as single bolus dose measured 0.5 hrs postdose by autoradiography; set-up: dose 5 mg/kg, route intravenous; conditions: in vivo
Outline: (§3)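 Male pigmented Long Evans (HsdBlu:LE) rats, 7.5 weeks old and 202 to 217 g, got a single iv dose of [14C]anidulafungin at 5 mg/kg. One rat per time point (0.5, 6, 12, 24, 72, 168 h) was euthanised by isoflurane and cardiac-puncture exsanguination. Sagittal whole-body sections were quantified by phosphorimaging. Samples were thickness-corrected, and concentrations (μg eq/g) were interpolated from least-squares standard curves.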

Kidney [4] = test: Drug level in Long Evans rat kidney assessed as low disposition of radioactivity per gram of tissue at 5 mg/kg, iv administered as single bolus dose measured 72 hrs postdose by autoradiography; set-up: dose 5 mg/kg, route intravenous; conditions: in vivo; outline: as §1
Zone of skin [5] = test: Drug level in Long Evans rat skin assessed as radioactivity per gram of tissue at 5 mg/kg, iv administered as single bolus dose measured 12 hrs postdose by autoradiography; set-up: dose 5 mg/kg, route intravenous; conditions: in vivo; outline: as §3
Liver [6] = test: AUC (0 to 24 hrs) in F344 rat liver assessed as total compound-derived radioactivity per gram of tissue at 5 mg/kg, iv administered as single bolus dose […]; set-up: time < 24 hr, dose 5 mg/kg, route intravenous; conditions: in vivo; outline: as §2
Cerebrospinal fluid [7] = test: AUC (0 to infinity) in F344 rat cerebrospinal fluid assessed as total compound-derived radioactivity per gram of tissue at 5 mg/kg, iv administered as single bolus dose […]; set-up: time infinity, dose 5 mg/kg, route intravenous; conditions: in vivo; outline: as §2
[8] = Drug level in Long Evans rat eye assessed as radioactivity per gram of tissue at 5 mg/kg, iv administered as single bolus dose measured 72 hrs postdose by autoradiography; set-up: dose 5 mg/kg, route intravenous; conditions: in vivo; outline: as §1
Liver [9] = test: Drug level in Long Evans rat liver assessed as high disposition of radioactivity per gram of tissue at 5 mg/kg, iv administered as single bolus dose measured 6 hrs postdose by autoradiography; set-up: dose 5 mg/kg, route intravenous; conditions: in vivo; outline: as §1
Kidney [10] = test: AUC (0 to 24 hrs) in F344 rat kidney assessed as total compound-derived radioactivity per gram of tissue at 5 mg/kg, iv administered as single bolus dose […]; set-up: time < 24 hr, dose 5 mg/kg, route intravenous; conditions: in vivo; outline: as §2
Zone of skin [11] = test: Drug level in Long Evans rat skin assessed as radioactivity per gram of tissue at 5 mg/kg, iv administered as single bolus dose measured 72 hrs postdose by autoradiography; set-up: dose 5 mg/kg, route intravenous; conditions: in vivo; outline: as §3
Spleen [12] = test: AUC (0 to 24 hrs) in F344 rat spleen at 5 mg/kg, iv administered as single bolus dose; set-up: time < 24 hr, dose 5 mg/kg, route intravenous; conditions: in vivo
Outline: (§4)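 Male F344 rats, 10–11 weeks, 223.6–243.8 g, given one IV dose of [¹⁴C]anidulafungin, 5 mg/kg, over about 5 min. Tissues and blood sampled at 0.083–72 h (n = 3 rats per time). Parent drug measured by HPLC; LLOQ/ULOQ were 20/5,120 ng/ml for plasma and 220/56,320 ng/g for tissue. Noncompartmental parameters taken from the composite mean profile.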

Zone of skin [13] = test: Drug level in Long Evans rat skin assessed as radioactivity per gram of tissue at 5 mg/kg, iv administered as single bolus dose measured 24 hrs postdose by autoradiography; set-up: dose 5 mg/kg, route intravenous; conditions: in vivo; outline: as §3
[14] = Cmax in F344 rat liver at 5 mg/kg, iv administered as single bolus dose after 5 min by HPLC method; set-up: dose 5 mg/kg, route intravenous; outline: as §4
Liver [15] = test: Drug level in Long Evans rat liver assessed as low disposition of radioactivity per gram of tissue at 5 mg/kg, iv administered as single bolus dose measured 168 hrs postdose by autoradiography; set-up: dose 5 mg/kg, route intravenous; conditions: in vivo; outline: as §1
Kidney [16] = test: Drug level in Long Evans rat kidney assessed as high disposition of radioactivity per gram of tissue at 5 mg/kg, iv administered as single bolus dose measured 168 hrs postdose by autoradiography; set-up: dose 5 mg/kg, route intravenous; conditions: in vivo; outline: as §1
Zone of skin [17] = test: Half life in F344 rat skin assessed as total compound-derived radioactivity at 5 mg/kg, iv administered as single bolus dose […]; set-up: dose 5 mg/kg, route intravenous; conditions: in vivo
Outline: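 Male F344 rats, 10 to 11 weeks old and 223.6 to 243.8 g, got one iv dose of [14C]anidulafungin at 5 mg/kg over about 5 min. Blood, CSF, kidney, liver, lung, quadriceps, spleen and skin were sampled predose and at 0.083 to 72 h, 3 rats per time. Total radioactivity (parent plus metabolites) was measured by liquid scintillation counting. Parameters were noncompartmental, from a composite mean profile.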

Kidney [18] = test: Drug level in Long Evans rat kidney assessed as low disposition of radioactivity per gram of tissue at 5 mg/kg, iv administered as single bolus dose measured 12 hrs postdose by autoradiography; set-up: dose 5 mg/kg, route intravenous; conditions: in vivo; outline: as §1
Cerebrospinal fluid [19] = test: Drug level in Long Evans rat cerebrospinal fluid assessed as radioactivity per gram of tissue at 5 mg/kg, iv administered as single bolus dose measured 6 hrs postdose by autoradiography; set-up: dose 5 mg/kg, route intravenous; conditions: in vivo; outline: as §1
Lung = test: Cmax in F344 rat lung assessed as total compound-derived radioactivity per gram of tissue at 5 mg/kg, iv administered as single bolus dose after 5 mins by HPLC method; set-up: dose 5 mg/kg, route intravenous; conditions: in vivo; outline: as §2
Kidney [20] = test: Drug level in Long Evans rat kidney assessed as high disposition of radioactivity per gram of tissue at 5 mg/kg, iv administered as single bolus dose measured 6 hrs postdose by autoradiography; set-up: dose 5 mg/kg, route intravenous; conditions: in vivo; outline: as §1
Muscle tissue [21] = test: AUC (0 to infinity) in F344 rat muscle assessed as total compound-derived radioactivity per gram of tissue at 5 mg/kg, iv administered as single bolus dose […]; set-up: time infinity, dose 5 mg/kg, route intravenous; conditions: in vivo; outline: as §2
Liver [22] = test: Drug level in Long Evans rat liver assessed as high disposition of radioactivity per gram of tissue at 5 mg/kg, iv administered as single bolus dose measured 12 hrs postdose by autoradiography; set-up: dose 5 mg/kg, route intravenous; conditions: in vivo; outline: as §1
Spleen [23] = test: AUC (0 to infinity) in F344 rat spleen at 5 mg/kg, iv administered as single bolus dose; set-up: time infinity, dose 5 mg/kg, route intravenous; conditions: in vivo; outline: as §4
Muscle tissue [24] = test: Drug level in Long Evans rat muscle assessed as radioactivity per gram of tissue at 5 mg/kg, iv administered as single bolus dose measured 24 hrs postdose by autoradiography; set-up: dose 5 mg/kg, route intravenous; conditions: in vivo; outline: as §3

**Q.** Which results are given for `CCCCCOc1ccc(-c2ccc(-c3ccc([14C](=O)N[C@H]4C[C@@H](O)[C@@H](O)NC(=O)[C@@H]5[C@@H](O)[C@@H](C)CN5C(=O)[C@H]([C@@H](C)O)NC(=O)[C@H]([C@H](O)[C@@H](O)c5ccc(O)cc5)NC(=O)[C@@H]5C[C@@H](O)CN5C(=O)[C@H]([C@@H](C)O)NC4=O)cc3)cc2)cc1` [14C-ANIDULAFUNGIN]?
**A.** Drug uptake (Blood): 0.85 ugequiv; AUC (Plasma): 131.77 ugequiv.hr/g; Drug uptake (Kidney [1]): 12.57 ugequiv; Drug uptake (Liver [2]): 17.68 ugequiv; Drug uptake (Spleen [3]): 20.67 ugequiv; Drug uptake (Kidney [4]): 1.97 ugequiv; Drug uptake (Zone of skin [5]): 5.34 ugequiv; AUC (Liver [6]): 1346.94 ugequiv.hr/g; AUC (Cerebrospinal fluid [7]): 0.95 ugequiv.hr/g; Drug uptake [8]: 0.72 ugequiv; Drug uptake (Liver [9]): 29.1 ugequiv; AUC (Kidney [10]): 920.18 ugequiv.hr/g; Drug uptake (Zone of skin [11]): 4.04 ugequiv; AUC (Spleen [12]): 490.36 µg·h/g; Drug uptake (Zone of skin [13]): 3.5 ugequiv; Cmax [14]: 15900 ng/g; Drug uptake (Liver [15]): 1.83 ugequiv; Drug uptake (Kidney [16]): 2.57 ugequiv; t1/2 (Zone of skin [17]): 56.6 h; Drug uptake (Kidney [18]): 7.54 ugequiv; Drug uptake (Cerebrospinal fluid [19]): 5.54 ugequiv; Cmax (Lung): 39.29 ugequiv/g; Drug uptake (Kidney [20]): 20.66 ugequiv; AUC (Muscle tissue [21]): 139.22 ugequiv.hr/g; Drug uptake (Liver [22]): 25.01 ugequiv; AUC (Spleen [23]): 567.95 µg·h/g; Drug uptake (Muscle tissue [24]): 1.17 ugequiv
